SMILES strings stand for the structures. Active and inactive are the calls of the source.

Experimental findings from ChEMBL document CHEMBL1140092, “New chimeric antimalarials with 4-aminoquinoline moiety linked to a tetraoxane skeleton” (J Med Chem, 2008) are described below.

Series [1] deals with Plasmodium falciparum. Nature of the series: Antimalarial activity against chloroquine-sensitive Plasmodium falciparum D6. The format is functional, organism-based. In a few lines:
(§1)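 In vitro blood-stage assay with P. falciparum clones: D6 (Sierra I/UNC isolate), W2 (Indochina I isolate) and TM91C235 (Southeast Asian isolate). Activity was expressed as IC90.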

In series [2] the test system is Plasmodium falciparum. Nature of the series: Antimalarial activity against chloroquine-resistant, mefloquine-susceptible Plasmodium falciparum W2. Format: functional, organism-based. The essentials:
as §1

Series [3] concerns Plasmodium falciparum. Nature of the series: Antimalarial activity against multidrug-resistant Plasmodium falciparum TM91C235. Format: functional, organism-based. In a few lines: as §1
For series [4], the system named is Plasmodium berghei. Nature of the series: Antimalarial activity against Plasmodium berghei KBG173 infected ICR mice (Mus musculus) assessed at 80 mg/kg/day peroral dose from days 3 to 5 post infection. Format: functional. The conditions noted are these: route oral. In a few lines: (§2)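 Modified Thompson test in groups of five ICR mice. Mice were inoculated ip with P. berghei KBG 173-infected erythrocytes on day 0. Compound was suspended in 0.5% hydroxyethylcellulose-0.1% Tween 80 and given orally once daily on days 3-5. Blood smears were read on days 6-31. Cure was defined as alive on day 31 with no parasites in a blood film. Necropsy followed.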

The subject of series [5] is Mycobacterium tuberculosis. Nature of the series: Antitubercular activity against Mycobacterium tuberculosis H37Rv at 6.26 ug/ml by alamar blue assay. Format: functional. The essentials:
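Screened against M. tuberculosis H37Rv at TAACF by Alamar blue assay at a cutoff of 6.26 µg/mL. Active was defined as >90% inhibition.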

The test system of series [6] is Plasmodium berghei. Nature of the series: Antimalarial activity against Plasmodium berghei KBG173 infected ICR mice (Mus musculus) at 20 mg/kg/day peroral dose from day 3 post infection at day 31 by modified Thompson test. The format is functional, organism-based. In a few lines:
as §2

Series [7] has as its system Plasmodium berghei. Nature of the series: Antimalarial activity against Plasmodium berghei KBG173 infected ICR mice (Mus musculus) at 320 mg/kg/day peroral dose from days 3 to 5 post infection. Format: functional. Particulars: route oral. In a few lines: as §2
The test system of series [8] is Plasmodium berghei. Nature of the series: Antimalarial activity against Plasmodium berghei KBG173 infected ICR mice (Mus musculus) assessed at 20 mg/kg/day peroral dose from days 3 to 5 post infection. The format is functional. Particulars: route oral. The essentials:
as §2

The test system of series [9] is Mycobacterium tuberculosis. Nature of the series: Antitubercular activity against Mycobacterium tuberculosis H37Rv by microplate alamar blue assay. The format is functional. In a few lines:
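M. tuberculosis H37Rv was tested at TAACF by microplate Alamar blue assay (MABA). Inhibitory activity was reported as IC90.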

For series [10], the system named is Plasmodium berghei. The series can be described thus: Antimalarial activity against Plasmodium berghei KBG173 infected ICR mice (Mus musculus) at 320 mg/kg/day peroral dose from day 3 post infection at day 31 by modified Thompson test. The format is functional, organism-based. The essentials: as §2
Series [11] can be described thus: Toxicity in Plasmodium berghei KBG173-infected perorally dosed ICR mice (Mus musculus) assessed as maximum tolerated dose. The format is organism-based. The conditions noted are these: in vivo, po. The essentials: (§3)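 Orally dosed, P. berghei KBG 173-infected ICR mice in groups of five received compound suspended in 0.5% hydroxyethylcellulose-0.1% Tween 80 once daily for three consecutive days. Doses went up to 960 mg/kg. Toxicity was judged by survival and by gross lesions at necropsy.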

Another series concerns Mus musculus. The series can be described thus: Toxicity in Plasmodium berghei KBG173-infected ICR mice (Mus musculus) at 960 mg/kg, perorally for 3 days. More on the design: dose 960 mg/kg, route oral. Format: organism-based. Particulars: in vivo, po, 72 h. The essentials: as §3
Series [12] in a line: Metabolic stability in mouse liver microsomes assessed as half life. The format is ADME, Microsome.
Series [13] can be described thus: Metabolic stability in human liver microsomes assessed as half life. Format: ADME, Microsome.

Regarding `C[C@@H]1CC[C@H]2[C@@H](C)C(=O)O[C@@H]3O[C@@]4(C)CC[C@@H]1[C@]32OO4` [ARTEMISININ], the values for the IC50 in the series with Plasmodium falciparum [1], in the series on Plasmodium falciparum [2] and with Plasmodium falciparum [3] were 9 nM, 6.7 nM and 13 nM, respectively. The concentration for an effect of 90% (IC90) in the series on Plasmodium falciparum [1] was 12.8 nM; in the series on Plasmodium falciparum [2], 11.5 nM; in the series on Plasmodium falciparum [3], 17.4 nM.

Consider `OC(c1cc(C(F)(F)F)nc2c(C(F)(F)F)cccc12)C1CCCCN1` (configuration not stated) [MEFLOQUINE], for which the figures for the IC50 with Plasmodium falciparum [1], with Plasmodium falciparum [2] and in the series on Plasmodium falciparum [3] were 19 nM, 5.35 nM and 47.5 nM, respectively. Also, the IC90 in the series on Plasmodium falciparum [1] is 44.8 nM; in the series on Plasmodium falciparum [2], 18.6 nM; in the series with Plasmodium falciparum [3], 153 nM.

On to `CCN(CC)CCCC(C)Nc1ccnc2cc(Cl)ccc12` (configuration not stated) [CHLOROQUINE], for which the IC90 amounted to 15.9 nM in the series with Plasmodium falciparum [1], 640 nM in the series on Plasmodium falciparum [2] and 264 nM in the series with Plasmodium falciparum [3].

Take `Clc1ccc2c(NCCNCC3CCC4(CC3)OOC3(CCCCC3)OO4)ccnc2c1`: the IC50 amounted to 9.05 nM with Plasmodium falciparum [1], 5.76 nM with Plasmodium falciparum [2] and 9.9 nM with Plasmodium falciparum [3]. The IC90 was 18.2 nM in the series with Plasmodium falciparum [1], under 430 nM in series [9], 12.4 nM in the series with Plasmodium falciparum [2] and 18.3 nM with Plasmodium falciparum [3]. The Survival is 26.4 days in the series on Plasmodium berghei [4], over 31 days with Plasmodium berghei [7] and 15.8 days in the series on Plasmodium berghei [8]. In series [5], the inhibition at 6.26 µg/mL is over 90%. Moreover, in the series on Plasmodium berghei [6], the outcome was inactive. The result with Plasmodium berghei [10] was Active. Moreover, the MTD in series [11] was over 960 mg/kg. Further, the Activity result with Mus musculus is “Non-toxic”.

On to `CC(=O)O[C@H]1C[C@H]2[C@@H]([C@H](OC(C)=O)C[C@@H]3CC4(CC[C@@]32C)OOC2(CCCCC2)OO4)[C@@H]2CC[C@H]([C@H](C)CCCNCCNc3ccnc4cc(Cl)ccc34)[C@@]12C`, for which the figures for the IC50 in the series with Plasmodium falciparum [1], in the series on Plasmodium falciparum [2] and in the series with Plasmodium falciparum [3] were 33.5 nM, 22.9 nM and 30.2 nM, respectively. The IC90 in the series on Plasmodium falciparum [1] is 103 nM; in series [9] it was 330 nM; in the series on Plasmodium falciparum [2], 30.3 nM; in the series on Plasmodium falciparum [3], 160 nM. In series [5], this compound registered an inhibition at 6.26 µg/mL of over 90%.

On to `CC(=O)O[C@H]1C[C@H]2[C@@H]([C@H](OC(C)=O)C[C@@H]3CC4(CC[C@@]32C)OOC2(CCCCC2)OO4)[C@@H]2CC[C@H]([C@H](C)CCC(=O)NCCNc3ccnc4cc(Cl)ccc34)[C@@]12C`, for which the IC50 in the series with Plasmodium falciparum [1] came out at 6.53 nM; with Plasmodium falciparum [2], 4.47 nM; in the series with Plasmodium falciparum [3], 8.54 nM. The IC90 in the series on Plasmodium falciparum [1] amounted to 10.6 nM; in series [9], 400 nM; with Plasmodium falciparum [2], 10.7 nM; with Plasmodium falciparum [3], 17.2 nM. The compound also had an inhibition at 6.26 µg/mL in series [5] of over 90%.

`O=C(NCCNc1ccnc2cc(Cl)ccc12)C1CCC2(CC1)OOC1(CCCCC1)OO2`: the half-life in [12] and in series [13] was over 1 h throughout. In addition, the half-inhibitory concentration (IC50) in the series on Plasmodium falciparum [1] amounted to 2.33 nM; with Plasmodium falciparum [2] it was 2 nM; in the series with Plasmodium falciparum [3] it was 3.7 nM. Besides, the IC90 with Plasmodium falciparum [1] is 3.75 nM; in the series on Plasmodium falciparum [2], 2.26 nM; with Plasmodium falciparum [3], 7.38 nM. The Survival in the series on Plasmodium berghei [4] was 26.2 days; with Plasmodium berghei [7], over 31 days; with Plasmodium berghei [8] it was 14.2 days. The inhibition at 6.26 µg/mL in series [5] is over 90%. Further, the outcome with Plasmodium berghei [6] was inactive. Besides, the result in the series on Plasmodium berghei [10] was Active. Moreover, the maximal tolerated dose (MTD) in series [11] was over 960 mg/kg. Also, the Activity entry in the series on Mus musculus is given as “Non-toxic”.
